Compound activity: PubChem BioAssay, several laboratories
Shown are actives, neighbours in structure and some others; about 2.3% of the full set was active somewhere.
TPT1 inh = blocks Candida albicans tRNA 2'-phosphotransferase. inhibition, % at 5 µM. recombinant caTPT1, FP RNA substrate dephosphorylation. actives 0.81% (n = 300,000);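 active means inhibition above the mean of all tested compounds plus 3 SD, set per screening campaign, cut at about 24% in these data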;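 further: plate controls were DMSO alone for no effect and ferristatin control at 100 nM for full effect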
HNF4A DNA FP = change in binding of human HNF4 alpha to DNA | activity change, % at 10 µM | actives 0.3% (n = 360,000) | P41235 | HNF4a-FITC DNA binding, fluorescence polarization, 1 h; in the data active means activity change above about 30%, passing the limit was not always enough
Rpn11 block = Rpn11 (human) deubiquitinase inhibition; human 26S proteasome, Ub4-pepOG fluorescence polarization; 20S core pre-blocked with epoxomicin; actives 0.59% (n = 360,000); AID 588493; inhibition, % at 20 µM; O00487;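 active means inhibition at 20 µM, scaled to each plate's controls, above about 33%, limit read from the data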
Target sequence (O00487 whole entry, looked up): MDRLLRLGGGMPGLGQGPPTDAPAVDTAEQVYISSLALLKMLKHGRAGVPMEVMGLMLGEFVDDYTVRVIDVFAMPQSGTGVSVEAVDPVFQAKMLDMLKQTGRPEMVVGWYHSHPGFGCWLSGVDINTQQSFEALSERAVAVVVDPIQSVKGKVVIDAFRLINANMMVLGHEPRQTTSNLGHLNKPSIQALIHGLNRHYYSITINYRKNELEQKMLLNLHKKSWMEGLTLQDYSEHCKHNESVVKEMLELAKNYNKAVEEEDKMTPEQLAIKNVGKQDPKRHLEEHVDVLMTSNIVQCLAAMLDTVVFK
Myeloid diff 2 = promotes myeloid progenitor differentiation | ER-HoxA9 myeloid progenitors, lysozyme-GFP differentiation, flow cytometry | calls only at 10 µM | actives 1% (n = 360,000) | AID 624256;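 active means normalized GFP-positive differentiation at or above the plate's own cutoff, the solvent-only control mean plus 3 SD; inconclusive means no clear call, values can overlap the other calls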;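 further: cells exposed to compound for four days before flow analysis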
CSN deneddyl inh = inhibitors of human CSN-mediated cullin deneddylation; actives 0.38% (n = 360,000); inhibition, % at 12.5 µM; Q92905; AID 651999; Purified CSN, SCF-Nedd8-OG deneddylation, fluorescence polarization;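 active means pattern-corrected inhibition above about 35%, with an unprinted fluorescence ratio check between 0.5 and 1.5, limit read from the data, passing the limit was not always enough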;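 further: 0% = enzyme with substrate and 100% = substrate without enzyme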
Target sequence (Q92905 whole entry, looked up, one chain of several): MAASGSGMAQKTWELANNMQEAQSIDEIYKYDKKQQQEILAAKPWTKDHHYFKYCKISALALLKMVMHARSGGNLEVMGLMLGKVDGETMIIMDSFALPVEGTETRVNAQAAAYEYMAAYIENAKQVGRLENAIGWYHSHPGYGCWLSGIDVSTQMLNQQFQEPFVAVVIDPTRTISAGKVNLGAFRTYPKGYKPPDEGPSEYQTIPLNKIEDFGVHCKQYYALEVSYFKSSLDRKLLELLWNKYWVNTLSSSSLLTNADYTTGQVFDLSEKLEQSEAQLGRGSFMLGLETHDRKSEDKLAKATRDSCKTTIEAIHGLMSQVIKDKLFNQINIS
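Material: human Csn5 produced in HEK293T cells; Input: enzyme 0.24 nM; Reagent: SCFSkp2-Nedd8OG substrate at 10 nM final; Dosing: 12.5 µM compound; Incubation: 90 min reaction at room temperature; Detection: fluorescence polarization of the substrate; Evaluation: % inhibition of substrate cleavage by Csn5; Control set: substrate-only high control, full reaction low control.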
Myeloid diff CP1 = compounds promoting myeloid differentiation | AID 651706 | shares compounds with Myeloid diff 2 | calls only | actives 2% (n = 2,300) | ER-HoxA9 myeloid progenitors, GFP/Mac1 double-positive flow;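 active means share of green or green-and-red cells above 9 and 9% in run 1 or 4 and 3% in run 2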
GFP autofluor = counter-screen for myeloid differentiation promoters: compound fluorescence. AID 651707. ER-HoxA9 myeloid progenitors, no estrogen, GFP autofluorescence flow cytometry; vehicle wells 0%, positive control 100%. actives 7.4% (n = 2,300). shares compounds with Myeloid diff 2. fluorescence response, % (test concentration not listed);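 active means over 5% cells positive for green fluorescent reporter, or over 2% positive for both it and APC stain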;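 further: range taken on the double positive population between DMSO and positive control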
An asterisk follows results filed as active; i = inactive; ? = inconclusive; . = no result shown; + = active, no number.

SMILES	TPT1 inh	HNF4A DNA FP	Rpn11 block	Myeloid diff 2	CSN deneddyl inh	Myeloid diff CP1	GFP autofluor
COc1ccc(OC)c(C=NNC(=O)c2ccccc2NS(=O)(=O)c2cccs2)c1	.	-0.2	-37.5	+	2.6	i	2.2
Cc1ccc(S(=O)(=O)N2C[C@H]3C(=O)C[C@@H](c4ccccc4)N(S(=O)(=O)c4ccccc4[N+](=O)[O-])[C@H]3C[C@H]2c2ccccc2)cc1	.	-1.2	-3.8	+	-7.4	i	0.3
CN(C)c1ccc(N2C(=NC(=O)c3ccccc3)SC3CS(=O)(=O)CC32)cc1 (stereo not drawn)	-3.1	1.3	6.7	i	-0.6	.	.
CON1C(=O)C(=O)N(OC)C(C)(C)C1C (stereo not drawn)	-4.0	-5.8	3.3	i	-3.0	i	0.4
COc1ccc(NC(=O)c2ccc(-c3csc(C)n3)cc2)cc1	4.7	-3.2	5.5	i	-2.7	.	.
O=C(CN1C(=O)c2cccnc2Oc2ccc(Cl)cc21)Nc1ccccc1F	9.1	10.2	12.2	+	0.4	i	0.4
C=CCn1c(N)cc(=O)nc1SCC(=O)NC(C)c1ccccc1 (stereo not drawn)	1.3	5.2	7.7	i	-1.1	i	0.3
O=C(Nc1ccc2oc(-c3ccncc3)nc2c1)c1ccco1	3.1	0.9	5.8	i	7.7	.	.
Cc1ccc(OCc2nc3ccccc3n2C(C(=O)NC(C)(C)C)c2ccncc2)cc1 (stereo not drawn)	.	-1.5	.	i	7.1	.	.
COc1ccc(Cc2nnc(SCC(=O)N3CCN(c4ccccc4)CC3)o2)cc1	0.9	-0.3	0.7	i	-1.0	.	.
C=CCOc1ccc(C2C(C(=O)c3ccco3)=C(O)C(=O)N2Cc2cccnc2)cc1 (stereo not drawn)	5.2	-5.0	12.2	i	3.6	i	12.7*
CCCOc1cccc(C2C(C(=O)c3cc4ccccc4o3)=C(O)C(=O)N2c2cc(C)on2)c1 (stereo not drawn)	4.7	-4.7	13.3	i	8.1	.	.
Cc1ccc(C(=O)C[n+]2cccc3ccccc32)cc1	20.9	5.3	18.5	+	10.1	i	1.2
CCCc1nc2oc3ccccc3c(=O)c2c(=O)n1-c1ccc(C)cc1	3.1	-0.1	-0.1	i	-5.0	.	.
CC(=O)c1ccc2c3c(cccc13)C(=O)N(c1c(C)nn(C)c1C)C2=O	0.2	-2.7	-2.1	i	-3.1	.	.
Cc1ccc(S(=O)(=O)N(C)C[C@@H]2OCc3cnnn3CCCC(=O)N([C@@H](C)CO)C[C@H]2C)cc1	.	1.1	-9.4	i	1.0	.	.
COc1ccc(C=NNC(=O)c2ccccc2NS(=O)(=O)c2cccs2)cc1O	.	0.1	-2.4	i	-3.2	.	.
CC(Sc1nc(N)cc(N)n1)C(=O)Nc1ccc(N2CCOCC2)cc1 (stereo not drawn)	.	-4.4	5.9	i	-3.5	.	.
CCOC(=O)CSc1nsc(SCC(=O)OCC)c1C#N	0.3	-1.9	-2.0	i	-2.6	.	.
OC1C2COC(O2)C2OC(c3ccccc3)OC12 (stereo not drawn)	.	0.1	-11.4	i	0.2	.	.
CC1(C)CC(c2nc(-c3ccc(Cl)cc3)cs2)CCS1 (stereo not drawn)	0.0	1.4	-2.1	i	2.5	.	.
CC(C)(C)NC(=O)C(c1cccc2ccccc12)n1c(=O)c(-c2cc3ccccc3[nH]2)nc2ccccc21 (stereo not drawn)	.	5.8	.	i	1.6	.	.
N#CCCN1CCN(S(=O)(=O)c2ccc(C#N)cc2)CC1	-3.9	-4.2	-10.0	i	-1.5	i	0.0
CCN(CC)c1c(C)nc2ccc(C(=O)N3CCN(C(=O)c4ccco4)CC3)cn12	.	0.9	0.5	i	1.9	.	.
Cc1c(NC(=O)C2CCCN2S(=O)(=O)c2cccc3nsnc23)cccc1C(=O)O (stereo not drawn)	-1.7	1.8	2.0	+	4.1	i	0.0
SMILES	TPT1 inh	HNF4A DNA FP	Rpn11 block	Myeloid diff 2	CSN deneddyl inh	Myeloid diff CP1	GFP autofluor
O=S(=O)(NCc1ccc(F)cc1)c1ccc(-n2cnnn2)cc1	4.3	-0.6	7.3	i	-1.0	.	.
COC(=O)CN1C(=S)N(c2ccc(OC)cc2)C(=O)/C1=C/c1ccc(OC)cc1	-0.8	4.7	0.7	i	5.0	.	.
CC1(C)OC2C(O1)[C@@H](CO)O[C@H]2n1cnc2c(N)ncnc21 (stereo partly drawn)	-1.3	6.2	-2.2	i	5.6	.	.
COCCN(C(=O)CSc1nc2ccccc2s1)c1c(N)n(Cc2ccccc2)c(=O)[nH]c1=O	.	17.1	7.2	+	20.1	i	3.2
O=C(NC1CC1)c1sc2cc(Cl)ccc2c1Cl	3.2	0.4	3.6	i	0.9	.	.
COc1ccc(C2=NN(C(N)=S)C(c3ccco3)C2)cc1 (stereo not drawn)	20.1	13.3	21.9	+	19.7	i	0.0
CCOC(=O)C1CCN(S(=O)(=O)c2c(C(=O)N3CCCCC3)c(C)n(C)c2C)CC1	1.3	-0.5	-0.1	i	-0.1	.	.
COCCN(C(=O)COC(=O)CCS(=O)(=O)c1ccccc1)c1c(N)n(Cc2ccccc2)c(=O)[nH]c1=O	-0.4	-0.2	-7.0	i	-1.0	.	.
CCCCN(C(=O)CN1CCOCC1)c1c(N)n(CC(C)C)c(=O)[nH]c1=O	-4.0	-1.2	-1.0	i	-11.3	.	.
COc1ccc(C(=O)C(C)[n+]2ccc(C)c3ccccc32)cc1[N+](=O)[O-] (stereo not drawn)	21.4	2.1	27.6	+	20.2	i	0.4
O=C(CCC(=O)N1CCOc2ccc(Cl)cc21)NCCCN1CCN(c2ccccc2F)CC1	-1.7	-2.4	3.2	i	-1.8	i	0.0
COc1ccc(OC)c(CNC(=O)CCCc2cn(C)c3ccccc23)c1	-4.0	3.6	-5.2	i	-5.2	.	.
COC(=O)c1ccccc1NC(=O)c1nc2nc(C)cc(C)n2n1	-0.2	-4.5	-4.4	i	-2.5	i	0.2
CCC(C)NC(=S)Nc1ccc2nc(N3CCN(CC)CC3)cc(C)c2c1 (stereo not drawn)	-10.0	9.1	-2.5	+	3.0	i	0.0
COc1ccc(OC)c(NC(=O)CSc2nc(=O)n(Cc3ccccn3)c3c2CCC3)c1	-2.1	-3.1	0.8	i	-2.0	.	.
N#C/C(=C\c1ccc(-c2ccc([N+](=O)[O-])cc2)o1)C(=O)Nc1nc(-c2cccs2)cs1	5.2	-9.3	4.9	+	2.1	i	0.0
O=C(Nc1cccc(C(=O)O)c1)/C(=C\c1ccc(F)cc1)NC(=O)c1ccco1	-2.5	-0.9	3.7	i	0.0	.	.
COc1ccccc1NC(=O)Cn1c2ccccc2c2nc3n(c(=O)c21)CCS3	-0.5	4.6	2.1	+	2.1	i	0.0
Cc1ccc2nc(SCC(=O)Nc3cccc(S(=O)(=O)NC4=NCCCCC4)c3)[nH]c2c1	-1.8	-0.1	0.1	i	2.5	i	96.1*
